Bioassay records deposited in PubChem BioAssay by Broad Institute.
Cneo AK release: causes C. neoformans cell lysis; hit rate 0.2% among 360,000; AID 651654; adenylate kinase release luminescence, 4 h; normalised: neutral wells 0, clomiphene wells 100; lysis activity, % at 15 µM;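 active = mean lysis activity across replicates of at least 80%, whatever share of replicates individually reach that level; inactive = mean lysis activity below 80%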
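Assay system: log-phase C. neoformans yeast / Quantity: yeast cell density of 5 × 10^6 cells/mL / Medium: fresh YPD growth medium / Compound: single dose / Timing: static 4 h at 37 °C with compound, 1 h detection / Measured by: adenylate kinase release luminescence / Read-out: lysis from increased AK signal / Benchmarks: Clomiphene as positive lysis control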
Wnt act: activators of Wnt/beta-catenin signaling; activation, % at 9.35 µM; hit rate 1.2% among 300,000; Wnt/beta-catenin reporter cell assay, activator, plate reader; in the data active = activation above about 30%, passing the limit was not always enough; inconclusive = no clear call, values can overlap the other calls
HIV Env fusion: HIV envelope-mediated fusion inhibition; hit rate 1.1% among 360,000; HeLa-JRFL Env/CEM21 cell fusion, luciferase; inhibition, % at 12.3 µM;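 active = mean replicate inhibition score of at least 50 and every replicate individually at or above 50; inconclusive = only one of the two criteria met; inactive = mean below 50 and not all replicates reaching 50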
ERAP1 HTS inh: inhibitors of human ERAP1 aminopeptidase. hit rate 0.15% among 340,000. recombinant ERAP1, Leu-AMC fluorescence, 60 min. AID 652197. inhibition, % at 10.7 µM. Q9NZ08;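 active = mean replicate inhibition of at least 30%, or all replicates individually reaching that 30% level; inactive = mean below 30% and not every replicate reaching it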
esBAF inh: SWI/SNF esBAF complex inhibition | mouse ES cells, Bmi1-luciferase knock-in reporter, 24 h; 100% = twice the neutral-well signal | reporter increase, % at 12.5 µM | hit rate 2% among 350,000 | AID 602393; in the data active = activation above about 40%; inconclusive = no clear call, values can overlap the other calls;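 also: a rise in the Bmi1 reporter signal indicates esBAF inhibition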
MITF TRPM1 HTS: increases MITF-driven TRPM1 promoter luciferase signal. SK-MEL-5 TRPM1-promoter luciferase, 24 h; % of positive control, neutral wells = 0. hit rate 0.75% among 300,000. activation, % at 12.5 µM;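 active = mean activation of at least 80% with every replicate also reaching 80%; inconclusive = mean reaches 80% but some replicate falls short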
Each line names hits and unclear results; the compound was inactive in the other large screens; ! = not active in a repeat; [ ] = dose if it differs, or a comment. Hits are enriched below; roughly 3.5% of the tested compounds scored in any of these assays.

C[C@H]1CN([C@@H](C)CO)C(=O)CCCn2nncc2CO[C@@H]1CN(C)C(=O)Oc1cccc2ccccc12	none (no result: Wnt act, HIV Env fusion, MITF TRPM1 HTS)
CCCCCCn1c(=O)c(C(=O)Nc2ncccc2C)c(O)c2ccccc21	HIV Env fusion 83 (no result: MITF TRPM1 HTS)
CCC(C)(C)n1nnnc1C(c1cccs1)N1CC=C(c2ccc(F)cc2)CC1 (stereo not drawn)	HIV Env fusion 96 (no result: Wnt act)
CCOC(=O)C(O)(c1ccc(NC(=O)NC2CCCCC2)cc1)C(F)(F)F (stereo not drawn)	esBAF inh 46 (no result: ERAP1 HTS inh)
CN1C(=O)/C(=C\c2ccc(N3CCCCC3)o2)C(=O)NC1=S	Wnt act 50 (no result: ERAP1 HTS inh, MITF TRPM1 HTS)
COC(=O)C1=C(c2ccc(OC(F)(F)F)cc2)C[C@@H]2CC[C@H]1N2C(=O)N1CCCCC1	HIV Env fusion 75
COC(=O)[C@@H]1[C@@H](CO)[C@@H]2Cn3c(ccc(-c4cccnc4)c3=O)[C@H]1N2S(=O)(=O)c1ccccc1F	none (no result: Wnt act, HIV Env fusion, MITF TRPM1 HTS)
Cc1nc2ccccc2c(=O)n1-c1c(Cl)cccc1Cl	none (no result: MITF TRPM1 HTS)
CCC1CN2CCc3cc(OC)c(OC)cc3C2CC1CC1NCCc2c1[nH]c1ccc(O)cc21 (stereo not drawn)	HIV Env fusion 73 (no result: Cneo AK release, esBAF inh, MITF TRPM1 HTS)
COC(=O)[C@@H]1[C@@H](CO)[C@@H]2Cn3c(cccc3=O)[C@H]1N2CCc1ccccc1	none (no result: Wnt act, MITF TRPM1 HTS)
COc1ccc(C2c3c(nc(C)[nH]c3=O)Oc3c2c(=O)oc2ccccc32)cc1 (stereo not drawn)	Wnt act 36 (no result: Cneo AK release, esBAF inh, MITF TRPM1 HTS)
CN1/C(=C\C=C2C(=O)NC(=O)NC2=O)C(C)(C)c2ccccc21	none (no result: Cneo AK release, esBAF inh)
COC(=O)[C@H]1[C@H](CO)[C@H]2Cn3c(ccc(C4=CCCCC4)c3=O)[C@@H]1N2CC1CC1	none (no result: Wnt act, HIV Env fusion, MITF TRPM1 HTS)
CC=Cc1ccc2n(c1=O)C[C@@H]1[C@@H](CO)[C@H](C(=O)OC)[C@H]2N1S(=O)(=O)c1cccc(C)c1 (mixture of isomers)	HIV Env fusion 61[16.7 µM] (no result: Wnt act, MITF TRPM1 HTS)
Nc1ccccc1C(=O)OCc1ccc([N+](=O)[O-])cc1	esBAF inh 57
CCCCCn1c(=O)c(C(=O)Nc2ccccc2C)c(O)c2ccccc21	esBAF inh 51
O=c1c2ccccc2[se]n1-c1ccccc1	ERAP1 HTS inh 75
COC(=O)[C@@H]1[C@@H](CO)[C@@H]2Cn3c(ccc(-c4ccc(F)cc4)c3=O)[C@H]1N2C(=O)c1ccccc1F	none (no result: Wnt act, HIV Env fusion, MITF TRPM1 HTS)
CCOc1ccc(C2CC(c3c(O)n(C)c(=O)n(C)c3=O)=NN2)cc1 (stereo not drawn)	Wnt act 30 (no result: esBAF inh, MITF TRPM1 HTS)
CC1=C2C[C@H]3[C@@H](CC=C4C[C@@H](O)CC[C@@]43C)[C@@H]2CC[C@]12O[C@@H]1C[C@H](C)CN[C@@H]1C2C (stereo partly drawn)	none (no result: Wnt act, esBAF inh, MITF TRPM1 HTS)
CC(=O)O[C@H]1C[C@@H]2OC3C=C(C)CCC3(C)[C@@]1(C)[C@@]21CO1 (stereo partly drawn)	HIV Env fusion 72 (no result: Cneo AK release, esBAF inh, MITF TRPM1 HTS)
CC(N)C(=O)NC1C2C(=C(O)CC(O)C2O)C(=O)OC1(C)C(Cl)Cl (stereo not drawn)	HIV Env fusion 99 (no result: Cneo AK release, esBAF inh, MITF TRPM1 HTS)
O=c1ccc2cc(OC3O[C@H](CO)[C@@H](O)[C@H](O)[C@H]3O)c(O)cc2o1 (stereo partly drawn)	ERAP1 HTS inh 79
CCOC(=O)C(O)(c1ccc(NC(=O)c2ccc(Cl)c(Cl)c2)cc1)C(F)(F)F (stereo not drawn)	none (no result: MITF TRPM1 HTS)
O=C(O)[C@@H]1[C@@H](CO)[C@@H]2Cn3c(ccc(-c4ccccc4)c3=O)[C@H]1N2S(=O)(=O)c1ccccc1F	none (no result: Wnt act, HIV Env fusion, MITF TRPM1 HTS)
O=C(c1ccccc1)C(CN1CCCC1)c1ccccc1 (stereo not drawn)	none (no result: Cneo AK release, Wnt act, ERAP1 HTS inh, esBAF inh)
COC(=O)C1=C(c2ccc(-c3ccccc3)c(F)c2)C[C@@H]2CC[C@H]1N2C(=O)NCCOc1ccccc1	none
CCCCCn1c(=O)c(C(=O)Nc2ccccc2S(N)(=O)=O)c(O)c2ccccc21	none (no result: Cneo AK release, esBAF inh)
CC1CCN(C(CC(=O)c2ccccc2)C(=O)c2ccccc2)CC1 (stereo not drawn)	Wnt act 51
O=C1C(=O)c2cccc3cccc1c23	none (no result: Cneo AK release, esBAF inh)
COC(=O)C1=C(c2ccc(OC(F)(F)F)cc2)C[C@@H]2CC[C@H]1N2C(=O)N1CCC(O)CC1	none (no result: MITF TRPM1 HTS)
NC(=O)c1cn(C2OC(CO)C(O)C2O)c2ncnc(N)c12 (stereo not drawn)	HIV Env fusion 89
C=C1[C@@H](C)[C@H]2[C@H](Cc3ccccc3)NC(=O)[C@]23OC(=O)/C=C/[C@H](O)CCC[C@@H](C)C/C=C/[C@H]3[C@@H]1O	HIV Env fusion 69
